Results published in ChEMBL document CHEMBL4732146, “Nitric oxide-donating and reactive oxygen species-responsive prochelators based on 8-hydroxyquinoline as anticancer agents” (Eur J Med Chem, 2021).
pIC50: −log10 of the molar value. Active and inactive are the calls of the source. The rule behind the calls is not given here.

Tests used:
[1] = Stability of compound in pH 5 PBS buffer measured after 5 to 24 hrs by RP-HPLC analysis; type: physicochemical; conditions: time 5-24 hrs
In short: (§1)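 Compound (1 µM) stirred at 37 °C either in PBS (pH 5.0, 7.4 or 10.0) containing 5% DMSO or in DMEM with 10% FBS. Aliquots were analysed by RP-HPLC (0.1% TFA water/methanol gradient, 256 nm) for remaining intact compound, up to 24 h.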

[2] = Stability of compound in DMEM with 10% fetal bovine serum measured after 5 to 24 hrs by RP-HPLC analysis; type: cell-free; conditions: time 5-24 hrs; in short: as §1
[3] = system: PANC-1; assay: Cytotoxicity against human PANC-1 cells assessed as reduction in cell viability measured after 48 hrs in presence of FeCl3 by MTT assay; type: functional, cell-based; conditions: PANC-1, 48 h
In short: (§2)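 Cells seeded 6 × 10⁴ per well, cultured 24 h at 37 °C under 5% CO₂, then exposed to compound for 48 h, with or without 50 µM CuCl₂ or FeCl₃ co-incubation. MTT added for 4 h at 37 °C, formazan dissolved in DMSO, A490 read. IC50 reported as mean (SD), n = 3.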

[4] = Cytotoxicity against human RWPE2 cells assessed as reduction in cell viability measured after 48 hrs by MTT assay; type: cell-based; conditions: RWPE2, 48 h; in short: as §2
[5] = system: SW1990; assay: Cytotoxicity against human SW1990 cells assessed as reduction in cell viability measured after 48 hrs by MTT assay; type: functional, cell-based; conditions: SW1990, 48 h; in short: as §2
[6] = Cytotoxicity against human H6C7 cells assessed as reduction in cell viability measured after 48 hrs by MTT assay; type: cell-based; conditions: H6C7, 48 h; in short: as §2
[7] = system: PANC-1; assay: Cytotoxicity against human PANC-1 cells assessed as reduction in cell viability measured after 48 hrs by MTT assay; type: functional, cell-based; conditions: PANC-1, 48 h; in short: as §2
[8] = Stability of compound in pH 7.4 PBS buffer measured after 5 to 24 hrs by RP-HPLC analysis; type: physicochemical; conditions: time 5-24 hrs; in short: as §1
[9] = system: SW1990; assay: Cytotoxicity against human SW1990 cells assessed as reduction in cell viability measured after 48 hrs in presence of FeCl3 by MTT assay; type: functional, cell-based; conditions: SW1990, 48 h; in short: as §2
[10] = Stability of compound in pH 10 PBS buffer measured after 5 to 24 hrs by RP-HPLC analysis; type: physicochemical; conditions: time 5-24 hrs; in short: as §1
[11] = system: SW1990; assay: Cytotoxicity against human SW1990 cells assessed as reduction in cell viability measured after 48 hrs in presence of CuCl2 by MTT assay; type: functional, cell-based; conditions: SW1990, 48 h; in short: as §2
[12] = system: PANC-1; assay: Cytotoxicity against human PANC-1 cells assessed as reduction in cell viability measured after 48 hrs in presence of CuCl2 by MTT assay; type: functional, cell-based; conditions: PANC-1, 48 h; in short: as §2
[13] = system: SW1990; assay: Cytotoxicity against human SW1990 cells assessed as reduction in cell viability at 10 to 20 uM measured after 48 hrs by MTT assay; type: functional, cell-based; conditions: dose 10-20 µM
In short: (§3)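 MTT assay with 48 h compound exposure at 10 or 20 µM. Cells seeded 6 × 10⁴ per well and grown 24 h beforehand. MTT 4 h, DMSO solubilisation, A490 read. Percent cell death given as mean ± SD, n = 3.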

[14] = system: SW1990; assay: Induction of apoptosis in human SW1990 cells at 12 uM measured after 24 hrs by Annexin V-FITC/propidium iodide staining based flow cytometry; type: functional, cell-based
In short: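 SW1990 cells seeded 5 × 10⁵ per well and grown 24 h, then treated 24 h at 8 or 12 µM. Optional 1 h pretreatment with 20 mM NAC or 50 µM carboxyl-PTIO before 12 µM treatment. Cells stained with annexin V-FITC 15 min and PI 5 min at room temperature in the dark, then analysed by flow cytometry. Mean ± SD, n = 3.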

[15] = system: HeLa; assay: Cytotoxicity against human HeLa cells assessed as reduction in cell viability at 10 to 20 uM measured after 48 hrs by MTT assay; type: functional, cell-based; conditions: dose 10-20 µM
[16] = system: PANC-1; assay: Cytotoxicity against human PANC-1 cells assessed as reduction in cell viability at 20 uM measured after 48 hrs by MTT assay relative to control; type: functional; in short: as §3
[17] = Metal chelating activity assessed as compound-Fe3+ complex formation measured after 40 mins by calcein dye based fluorescence assay; conditions: dose 10-50 µM
In short: (§4)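 Calcein (10 µM) in 50 mM HEPES was quenched by 10 µM CuCl₂ (or FeCl₃ for the Fe³⁺ arm). Chelator was added from DMSO stock to a final 10 or 50 µM and incubated 40 min at room temperature. Recovery rate was calculated from fluorescence (λex 485 / λem 520 nm); n = 3.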

[18] = system: MCF7; assay: Cytotoxicity against human MCF7 cells assessed as reduction in cell viability at 10 to 20 uM measured after 48 hrs by MTT assay; type: functional, cell-based; conditions: dose 10-20 µM; in short: as §3
[19] = system: A549; assay: Cytotoxicity against human A549 cells assessed as reduction in cell viability at 10 to 20 uM measured after 48 hrs by MTT assay; type: functional, cell-based; conditions: dose 10-20 µM
[20] = system: PANC-1; assay: Cytotoxicity against human PANC-1 cells assessed as reduction in cell viability at 10 uM measured after 48 hrs by MTT assay; type: functional, cell-based; in short: as §3
[21] = Metal chelating activity assessed as compound-Cu2+ complex formation measured after 40 mins by calcein dye based fluorescence assay; conditions: dose 10-50 µM; in short: as §4
[22] = system: HepG2; assay: Cytotoxicity against human HepG2 cells assessed as reduction in cell viability at 10 to 20 uM measured after 48 hrs by MTT assay; type: functional, cell-based; conditions: dose 10-20 µM; in short: as §3

Structure (SMILES)	Stabilty [1]	Stability [2]	pIC50 [3]	pIC50 [4]	pIC50 [5]	pIC50 [6]	pIC50 [7]	Stabilty [8]	pIC50 [9]	Stabilty [10]	pIC50 [11]	pIC50 [12]	Activity [15]	Activity [16]	Activity [17]	Activity [18]	Activity [19]	Activity [20]	Activity [21]	Activity [22]	further results
O=C(c1ccc2cccc(OCc3ccc(B(O)O)cc3)c2n1)N1CCC(Oc2no[n+]([O-])c2S(=O)(=O)c2ccccc2)CC1	Stable	Stable	4.69	4.52	4.89	< 4.30	4.78	Stable	4.73	Stable	5.52	5.57	–	–	–	–	–	–	–	–	–
O=C(NCCCOc1no[n+]([O-])c1S(=O)(=O)c1ccccc1)c1ccc2cccc(OCc3ccccc3)c2n1	–	–	–	–	–	–	–	–	–	–	–	–	–	–	–	–	–	–	–	–	Activity [13]: inactive; Activity [14]: Active
O=C(/C=C/c1ccc2cccc(O)c2n1)NCCCOc1no[n+]([O-])c1S(=O)(=O)c1ccccc1	–	–	–	–	–	–	–	–	–	–	–	–	Active	Active	Dose-dependent effect	Active	Active	Active	Dose-dependent effect	Active	–
CC1(C)OB(c2ccc(COc3cccc4ccc(C(=O)N5CCC(Oc6no[n+]([O-])c6S(=O)(=O)c6ccccc6)CC5)nc34)cc2)OC1(C)C	Stable	Stable	4.42	4.54	4.92	4.47	4.88	Stable	4.47	Stable	5.54	5.46	–	–	–	–	–	–	–	–	–
O=C(c1ccc2cccc(O)c2n1)N1CCN(CCOc2no[n+]([O-])c2S(=O)(=O)c2ccccc2)CC1	–	–	–	–	–	–	–	–	–	–	–	–	Active	Active	Dose-dependent effect	Active	Active	Active	Dose-dependent effect	Active	–
